Test results as given in ChEMBL document CHEMBL1777798, “Novel fungicidal benzylsulfanyl-phenylguanidines” (Bioorg Med Chem Lett, 2011).
In brackets after ≈: the same amount, converted by molar mass.

Key:
Candida albicans [1] = assay: Fungicidal activity against Candida albicans SC5314 assessed as concentration required to less than 0.1% survival of organism after 2 hrs; type: functional; conditions: SC5314, 2 h
Method in brief: (§1)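 C. albicans SC5314 or C. glabrata BG2 exposed to compounds. Cells then washed and plated on YPD (1% yeast extract, 2% peptone, 2% glucose) for CFU counts. MFC = minimal concentration leaving <0.1% survival relative to DMSO control.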

Nakaseomyces glabratus = assay: Fungal activity against Candida glabrata BG2 assessed as concentration required to less than 0.1% survival of organism after 2 hrs; type: functional; conditions: BG2, 2 h; method in brief: as §1
[2] = Toxicity in glp-4delta sek-1 delta double mutant Caenorhabditis elegans model assessed as survival at 50 uM after 11 days relative to day 0; type: organism-based; conditions: in vivo
Method in brief: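 glp-4Δsek-1Δ C. elegans grown on NGM/OP50 E. coli plates to L4 and washed in M9 buffer (with cholesterol and kanamycin). 40–50 worms per well in 1 mL M9 with compound at 50 μM or DMSO (0.5%) control. Survival counted daily, relative to day 0. Mean ±SEM of duplicates; experiments run at least twice.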

Candida albicans [3] = assay: Fungicidal activity against Candida albicans SC5314-infected Caenorhabditis elegans L4 larvae model assessed as survival of worms at 60 uM after 5 days relative to day 0; type: functional
Method in brief: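 C. elegans L4 larvae fed 4 h on YPD agar lawns of C. albicans SC5314 (overnight culture spread, 16 h at 37 °C). Worms washed in M9 buffer and incubated with compound at 60 μM or DMSO control. Living worms counted daily; % survival relative to day 0. Mean ±SEM of duplicates; experiments run at least twice.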

Candida albicans [4] = assay: Fungicidal activity against Candida albicans SC5314 assessed as biofilm eradication after 24 hrs; type: functional
[5] = Antimicrobial activity against mixed Candida albicans SC5314/Staphylococcus epidermidis assessed as biofilm eradication after 24 hrs; type: functional
Method in brief: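 Mixed biofilm of C. albicans SC5314 and S. epidermidis (50/50). Overnight cultures suspended in 1/20 TSB at OD590 0.5 and mixed. 24 h adhesion, planktonic cells removed, then 48 h growth in fresh 1/20 TSB. Mature biofilms exposed 24 h to compound in PBS. Biomass read by crystal violet staining. BEC50 = concentration eradicating 50% of biofilm.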

N=C(N)Nc1ccccc1SCc1cc(Br)cc(Br)c1
MFC (Candida albicans [1]): 50 µM (≈ 20.8 µg/mL) | MFC (Nakaseomyces glabratus): 50 µM (≈ 20.8 µg/mL)

Nc1ccccc1SCc1cc(Br)cc(Br)c1
MFC (Candida albicans [1]): > 100 µM | MFC (Nakaseomyces glabratus): > 100 µM

Nc1ccc(SCc2ccc(Cl)cc2)cc1
MFC (Candida albicans [1]): > 100 µM | MFC (Nakaseomyces glabratus): > 100 µM

N=C(N)NC(=N)Nc1ccc(SCc2cc(Br)cc(Br)c2)cc1
MFC (Candida albicans [1]): > 100 µM | MFC (Nakaseomyces glabratus): > 100 µM

N=C(N)Nc1ccc(SCc2ccc(Cl)cc2)cc1
MFC (Candida albicans [1]): 50 µM (≈ 14.6 µg/mL) | MFC (Nakaseomyces glabratus): 50 µM (≈ 14.6 µg/mL)

N=C(N)NC(=N)Nc1cccc(SCc2ccc(Cl)cc2)c1
MFC (Candida albicans [1]): 50 µM (≈ 16.7 µg/mL) | MFC (Nakaseomyces glabratus): 50 µM (≈ 16.7 µg/mL)

Brc1cc(Br)cc(CSc2cccc(N=C(NC3CCCCC3)NC3CCCCC3)c2)c1
MFC (Candida albicans [1]): 5 µM (≈ 2.9 µg/mL) | MFC (Nakaseomyces glabratus): 5 µM (≈ 2.9 µg/mL) | survival at 264 h, 50 µM [2]: 33% | survival at 60 µM (Candida albicans [3]): 55.5%

Clc1ccc(CSc2ccccc2N=C(NC2CCCCC2)NC2CCCCC2)cc1
MFC (Candida albicans [1]): > 100 µM | MFC (Nakaseomyces glabratus): 50 µM (≈ 22.8 µg/mL)

Clc1ccc(CSc2cccc(N=C(NC3CCCCC3)NC3CCCCC3)c2)cc1
MFC (Candida albicans [1]): 5 µM (≈ 2.28 µg/mL) | MFC (Nakaseomyces glabratus): 5 µM (≈ 2.28 µg/mL) | survival at 264 h, 50 µM [2]: 19% | survival at 60 µM (Candida albicans [3]): 18.5%

N=C(N)Nc1ccc(SCc2cc(Br)cc(Br)c2)cc1
MFC (Candida albicans [1]): 50 µM (≈ 20.8 µg/mL) | MFC (Nakaseomyces glabratus): 50 µM (≈ 20.8 µg/mL)

Nc1ccc(SCc2cc(Br)cc(Br)c2)cc1
MFC (Candida albicans [1]): > 100 µM | MFC (Nakaseomyces glabratus): > 100 µM

N=C(N)NC(=N)Nc1ccc(SCc2ccc(Cl)cc2)cc1
MFC (Candida albicans [1]): 50 µM (≈ 16.7 µg/mL) | MFC (Nakaseomyces glabratus): 50 µM (≈ 16.7 µg/mL)

Nc1ccccc1SCc1ccc(Cl)cc1
MFC (Candida albicans [1]): > 100 µM | MFC (Nakaseomyces glabratus): > 100 µM

OC(Cn1cncn1)(Cn1cncn1)c1ccc(F)cc1F [FLUCONAZOLE]
MFC (Candida albicans [1]): > 100 µM | MFC (Nakaseomyces glabratus): > 100 µM | BBC50 (Candida albicans [4]): >240 µM | BBC50 [5]: >240 µM

N=C(N)Nc1cccc(SCc2ccc(Cl)cc2)c1
MFC (Candida albicans [1]): 100 µM (≈ 29.2 µg/mL) | MFC (Nakaseomyces glabratus): 100 µM (≈ 29.2 µg/mL)

Clc1ccc(CSc2ccc(N=C(NC3CCCCC3)NC3CCCCC3)cc2)cc1
MFC (Candida albicans [1]): > 100 µM | MFC (Nakaseomyces glabratus): > 100 µM

Brc1cc(Br)cc(CSc2ccc(N=C(NC3CCCCC3)NC3CCCCC3)cc2)c1
MFC (Candida albicans [1]): 5 µM (≈ 2.9 µg/mL) | MFC (Nakaseomyces glabratus): 5 µM (≈ 2.9 µg/mL) | survival at 264 h, 50 µM [2]: 51% | survival at 60 µM (Candida albicans [3]): 49%

Cl.N=C(N)NC(=N)Nc1cccc(SCc2cc(Br)cc(Br)c2)c1
MFC (Candida albicans [1]): 5 µM | MFC (Nakaseomyces glabratus): 10 µM | BBC50 [5]: 55 µM | survival at 264 h, 50 µM [2]: 5% | survival at 60 µM (Candida albicans [3]): 15.4%

Brc1cc(Br)cc(CSc2ccccc2N=C(NC2CCCCC2)NC2CCCCC2)c1
MFC (Candida albicans [1]): 5 µM (≈ 2.9 µg/mL) | MFC (Nakaseomyces glabratus): 50 µM (≈ 29 µg/mL)

N=C(N)Nc1cccc(SCc2cc(Br)cc(Br)c2)c1
MFC (Candida albicans [1]): 50 µM (≈ 20.8 µg/mL) | MFC (Nakaseomyces glabratus): 50 µM (≈ 20.8 µg/mL)

N=C(N)Nc1ccccc1SCc1ccc(Cl)cc1
MFC (Candida albicans [1]): > 100 µM | MFC (Nakaseomyces glabratus): > 100 µM
